{"data": "Experimental data gathered from unrelated publications", "target": "Serine/threonine-protein kinase mTOR (MTOR, Homo sapiens, UniProt P42345)", "note": "Protocols differ between the studies behind these lines."}
{"Compound": "Cc1cnc(NC2CCOCC2)nc1-n1cnc(C(=O)NC(CN)c2cc(F)cc(Cl)c2)c1 (centres unmarked)", "observed": "enzyme activity", "action": "inhibitor", "method": "radiometric", "tested at": "1 µM", "quantity": "remaining activity", "result": "82%"}
{"Compound": "COc1cc2ncnc(Nc3ccc(Oc4ccccc4)c(C)c3C)c2cc1OC", "observed": "enzyme activity", "action": "inhibitor", "tested at": "1 µM", "quantity": "inhibition", "result": "0%"}
{"Compound": "CC(C)(C)c1nc(-c2cccc(NS(=O)(=O)c3c(F)cccc3F)c2F)c(-c2ccnc(N)n2)s1", "observed": "enzyme activity", "action": "inhibitor", "method": "radiometric", "tested at": "1 µM", "quantity": "remaining activity", "result": "99%"}
{"Compound": "Cn1cc(Cl)c2c(Oc3c(F)cc(Nc4cc(Cl)nc(N)n4)cc3F)ccnc21", "observed": "cell-free assay", "method": "competition with immobilised ligand", "tested at": "0.1 µM", "quantity": "remaining binding", "result": "85%"}
{"Compound": "CC(C)CCn1c(SCC(=O)Nc2ccccc2C(F)(F)F)nc2nccnc2c1=O", "observed": "enzyme activity", "action": "inhibitor", "tested at": "10 µM", "quantity": "inhibition", "result": "< 20%"}
{"Compound": "CCCOc1ccc(OC)c(F)c1C(=O)c1ccc(C(=O)N[C@@H]2CNC[C@H]2NC(=O)c2ccc3[nH]ncc3c2)cc1", "observed": "enzyme activity", "action": "inhibitor", "tested at": "10 µM", "quantity": "remaining activity", "result": "86%"}
{"Compound": "CNCc1ccc(-c2cc(-c3nc(-c4ccc(S(=O)(=O)C(C)C)cc4)cnc3N)on2)cc1", "observed": "enzyme activity", "action": "inhibitor", "tested at": "2 µM", "quantity": "inhibition", "result": "37%"}
{"Compound": "CCCCN(CCCC)C(=O)CN1C[C@@H](c2cc(OC)c3c(c2)OCO3)[C@H](C(=O)O)[C@H]1CC(C)(C)CCC", "observed": "cell-free assay", "method": "competition with immobilised ligand", "tested at": "1 µM", "quantity": "remaining binding", "result": "100%"}
{"Compound": "CC(C)c1ccc(NC(=O)c2cccs2)c(-c2nc3ccccc3[nH]c2=O)c1", "observed": "enzyme activity", "action": "inhibitor", "tested at": "1 µM", "quantity": "activity vs control", "result": "85%"}
{"Compound": "O=C(CSc1nc2nccnc2c(=O)n1CCc1ccccc1)Nc1nccs1", "observed": "enzyme activity", "action": "inhibitor", "tested at": "10 µM", "quantity": "inhibition", "result": "4%"}
{"Compound": "Nc1ncnc2occ(-c3ccc(NC(=O)Nc4cc(C(F)(F)F)ccc4F)cc3)c12", "observed": "enzyme activity", "action": "inhibitor", "tested at": "20 µM", "quantity": "remaining activity", "result": "74%"}
{"Compound": "Cc1noc([C@H]2C[C@@H](c3ccc(C(F)(F)F)cc3)CN(C(=O)N3CCS(=O)(=O)C3)C2)n1", "observed": "cell-free assay", "method": "competition with immobilised ligand", "tested at": "1 µM", "quantity": "remaining binding", "result": "92%"}
{"Compound": "N[C@@H]1CCN(c2nccc(-c3cnn4ncccc34)n2)C1", "observed": "binding", "tested at": "1 µM", "quantity": "remaining binding", "result": "99%"}
{"Compound": "CCc1ccccc1C(=O)Nc1n[nH]c2c(C)c(F)c(C3C(C#N)=C(C)N(C)C(C)=C3C#N)cc12", "observed": "cell-free assay", "method": "competition with immobilised ligand", "tested at": "1 µM", "quantity": "remaining binding", "result": "100%"}
{"Compound": "Cc1ccc(NC(=O)c2ccc(C)c(C(F)(F)F)c2)cc1C#Cc1nn(C2CCC(O)CC2)c2ncnc(N)c12 (centres unmarked)", "observed": "cell-free assay", "action": "inhibitor", "tested at": "10 µM", "quantity": "remaining signal", "result": "101%"}
{"Compound": "CNC(=O)Nc1ccc2c(c1)[C@@]1(CC2)OC(=O)N(CC(=O)N(Cc2ccc(F)cc2)[C@@H](C)C(F)(F)F)C1=O", "observed": "cell-free assay", "method": "competition with immobilised ligand", "tested at": "1 µM", "quantity": "remaining binding", "result": "100%"}
{"Compound": "CN1CC(Oc2cnc(C#N)cc2-c2ccn3nc(NC(=O)C4CC4)cc3c2)C1", "observed": "enzyme activity", "action": "inhibitor", "tested at": "1 µM", "quantity": "inhibition", "result": "1%"}
